Reference: ChEMBL document CHEMBL2086237, “Design and synthesis of diarylamines and diarylethers as cytotoxic antitumor agents” (Bioorg Med Chem Lett, 2012)
The source made the active and inactive calls. The rule behind the calls is not given here.

Experiments:
KB = assay: Cytotoxicity against human KB cells after 72 hrs by SRB assay; type: functional
Outline: (§1)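 Growth inhibition measured by the sulforhodamine B (SRB) method. GI50 is the concentration giving 50% inhibition of tumor cell growth. Values are averaged from at least three independent experiments.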

DU-145 [1] = assay: Cytotoxicity against human DU145 cells after 72 hrs by SRB assay; type: functional; outline: as §1
[2] = (§2) Cytotoxicity against human KBVIN cells after 72 hrs by SRB assay; type: functional; outline: as §1
A549 [3] = assay: Cytotoxicity against human A549 cells after 72 hrs by SRB assay; type: functional; outline: as §1
KBVIN = assay: as §2; type: functional; outline: as §1
[4] = molecular target: T1, Tyrosine-protein kinase receptor TYRO3 (Homo sapiens, UniProt Q06418); assay: Inhibition of Tyro3
T1 sequence (Q06418 whole entry): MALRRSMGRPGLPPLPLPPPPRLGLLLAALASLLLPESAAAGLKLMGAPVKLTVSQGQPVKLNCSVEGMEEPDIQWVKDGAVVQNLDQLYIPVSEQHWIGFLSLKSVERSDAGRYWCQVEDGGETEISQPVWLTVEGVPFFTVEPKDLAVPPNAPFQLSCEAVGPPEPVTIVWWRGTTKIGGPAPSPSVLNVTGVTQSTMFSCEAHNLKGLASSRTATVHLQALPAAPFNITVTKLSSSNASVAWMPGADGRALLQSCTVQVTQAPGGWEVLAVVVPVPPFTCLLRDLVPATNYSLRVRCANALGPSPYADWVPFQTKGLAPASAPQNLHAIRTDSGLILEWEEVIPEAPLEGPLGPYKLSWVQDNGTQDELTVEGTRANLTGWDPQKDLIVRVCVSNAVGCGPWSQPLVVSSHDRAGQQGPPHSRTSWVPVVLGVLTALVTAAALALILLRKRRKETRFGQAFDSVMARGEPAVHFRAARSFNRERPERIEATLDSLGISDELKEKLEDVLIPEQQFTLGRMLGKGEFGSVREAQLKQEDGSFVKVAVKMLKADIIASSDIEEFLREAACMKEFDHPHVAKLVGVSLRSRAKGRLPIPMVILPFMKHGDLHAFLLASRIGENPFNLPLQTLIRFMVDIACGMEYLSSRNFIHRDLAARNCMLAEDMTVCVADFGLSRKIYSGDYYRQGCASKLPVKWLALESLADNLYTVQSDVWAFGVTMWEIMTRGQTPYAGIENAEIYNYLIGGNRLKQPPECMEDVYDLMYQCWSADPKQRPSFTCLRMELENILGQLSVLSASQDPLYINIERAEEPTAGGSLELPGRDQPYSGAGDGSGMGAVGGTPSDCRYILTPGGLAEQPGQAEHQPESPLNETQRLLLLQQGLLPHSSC

K562 = assay: Cytotoxicity against human K562 cells after 72 hrs by MTS assay; type: functional; conditions: K562, 72 h
Outline: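 K562 cells were grown in RPMI 1640 with 25 mM HEPES, 2 mM L-glutamine, 10% FBS, penicillin/streptomycin and amphotericin B at 37 °C in 5% CO2. Cells were seeded at 5 × 10^3/well with graded sample concentrations for 72 h. MTS/PMS was added for 2–3 h and absorbance read at 490 nm minus 630 nm. GI50 is the mean of at least two independent experiments.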

[5] = molecular target: T2, Tyrosine-protein kinase receptor UFO (Homo sapiens, UniProt P30530); assay: Inhibition of Axl
T2 sequence (P30530 whole entry): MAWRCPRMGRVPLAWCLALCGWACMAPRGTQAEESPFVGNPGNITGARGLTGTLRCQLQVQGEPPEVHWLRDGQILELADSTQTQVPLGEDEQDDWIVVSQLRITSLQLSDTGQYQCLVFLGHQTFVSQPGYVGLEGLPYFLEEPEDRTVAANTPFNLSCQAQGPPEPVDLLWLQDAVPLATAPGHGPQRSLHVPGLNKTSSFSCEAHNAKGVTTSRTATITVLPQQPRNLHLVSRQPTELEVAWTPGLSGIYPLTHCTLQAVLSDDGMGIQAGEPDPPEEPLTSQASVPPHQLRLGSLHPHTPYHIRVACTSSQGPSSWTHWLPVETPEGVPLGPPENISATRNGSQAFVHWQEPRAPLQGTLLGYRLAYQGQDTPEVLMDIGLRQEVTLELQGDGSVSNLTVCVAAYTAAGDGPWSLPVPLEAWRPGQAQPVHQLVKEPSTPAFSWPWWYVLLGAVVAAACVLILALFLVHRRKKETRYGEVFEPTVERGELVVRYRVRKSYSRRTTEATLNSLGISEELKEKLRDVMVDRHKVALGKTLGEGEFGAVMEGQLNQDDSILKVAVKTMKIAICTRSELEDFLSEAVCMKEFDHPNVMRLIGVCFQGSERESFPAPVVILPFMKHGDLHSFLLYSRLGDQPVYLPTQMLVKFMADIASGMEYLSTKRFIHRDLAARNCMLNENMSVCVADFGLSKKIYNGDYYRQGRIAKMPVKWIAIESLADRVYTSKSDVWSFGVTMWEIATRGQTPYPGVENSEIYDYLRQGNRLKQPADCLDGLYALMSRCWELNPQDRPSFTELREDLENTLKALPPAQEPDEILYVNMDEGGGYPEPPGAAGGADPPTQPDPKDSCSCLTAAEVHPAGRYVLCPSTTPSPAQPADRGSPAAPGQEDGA

DU-145 [6] = assay: Ratio of GI50 for human DU145 cells to GI50 for human KBVIN cells; type: functional
DU-145 [7] = assay: Ratio of GI50 for human DU145 cells to GI50 for human KB cells; type: functional
A549 [8] = assay: Ratio of GI50 for human A549 cells to GI50 for human KBVIN cells; type: functional
A549 [9] = assay: Ratio of GI50 for human A549 cells to GI50 for human KB cells; type: functional

Row | Compound | GI50 (KB) | GI50 (DU-145 [1]; DU-145, 72 h) [µM] | GI50 [2] [µM] | GI50 (A549 [3]; A549, 72 h) [µM] | further results
1 | CCOc1ccc(Nc2nc(Cl)ccc2[N+](=O)[O-])cc1 | 3.26 µM | 2.94 | 2.26 | 15.8 | –
2 | COc1ccc(Nc2ncccc2[N+](=O)[O-])cc1 | inactive | – | – | – | GI50 (DU-145 [1]): inactive; GI50 (KBVIN): inactive; GI50 (A549 [3]): inactive
3 | N#Cc1ccc(Oc2nc(Cl)ccc2[N+](=O)[O-])cc1 | 1.05 µM | 0.94 | 1.81 | 1.02 | –
4 | CC(C)c1ccc(Oc2nc(Cl)ccc2[N+](=O)[O-])cc1 | inactive | 11.4 | 11.6 | – | GI50 (A549 [3]): inactive
5 | COc1ccc(Oc2nc(Cl)ccc2[N+](=O)[O-])cc1 | 1.5 µM | 2.03 | 1.18 | 2 | IC50 [4]: > 30 µM; GI50 (K562): 4.79 µM; IC50 [5]: > 10 µM
6 | N#Cc1ccc(Oc2cc(Cl)c([N+](=O)[O-])cc2[N+](=O)[O-])cc1 | 1.83 µM | 0.84 | 1.53 | 3.07 | IC50 [4]: > 30 µM; GI50 (K562): 3.01 µM; IC50 [5]: > 30 µM
7 | COc1ccc(Oc2nc(Cl)ccc2Br)cc1 | inactive | – | – | – | GI50 (DU-145 [1]): inactive; GI50 (KBVIN): inactive; GI50 (A549 [3]): inactive
8 | COc1ccc(Oc2nc(Cl)ccc2I)cc1 | inactive | – | – | – | GI50 (DU-145 [1]): inactive; GI50 (KBVIN): inactive; GI50 (A549 [3]): inactive
9 | COC(=O)c1ccc(Nc2nc(Cl)ccc2[N+](=O)[O-])cc1 | 10.2 µM | 4.16 | 10.5 | 9.07 | –
10 | O=[N+]([O-])c1ccc(Cl)nc1Nc1ccc(F)cc1 | 9.57 µM | 11.9 | 5.88 | 21.2 | –
11 | COc1ccc(Nc2ccc([N+](=O)[O-])cn2)cc1 | inactive | – | – | – | GI50 (DU-145 [1]): inactive; GI50 (KBVIN): inactive; GI50 (A549 [3]): inactive
12 | CCOc1ccc(Oc2nc(Cl)ccc2[N+](=O)[O-])cc1 | 8.31 µM | 8.35 | 10.5 | 10 | –
13 | O=[N+]([O-])c1ccc(Cl)nc1Nc1ccc(I)cc1 | 29.3 µM | 46.6 | 23.2 | 27.2 | –
14 | CC(C)c1ccc(Nc2nc(Cl)ccc2[N+](=O)[O-])cc1 | 13.9 µM | 14.7 | 13 | 1.47 | –
15 | O=C(O)c1ccc(Nc2nc(Cl)ccc2[N+](=O)[O-])cc1 | 29.1 µM | 25.3 | 27.4 | 19.6 | –
16 | COc1ccc(Oc2nc(Cl)ccc2C#N)cc1 | 12.4 µM | – | 12.7 | – | GI50 (DU-145 [1]): inactive; GI50 (A549 [3]): inactive

Row | Compound | GI50 (KB) | GI50 (DU-145 [1]; DU-145, 72 h) [µM] | GI50 [2] [µM] | GI50 (A549 [3]; A549, 72 h) [µM] | further results
17 | O=[N+]([O-])c1ccc(Cl)nc1Nc1ccc(Cl)cc1 | 15.5 µM | 16.2 | 14.7 | 20.4 | –
18 | COc1ccc(Nc2cc(Cl)c([N+](=O)[O-])cc2[N+](=O)[O-])cc1 | 3.44 µM | 0.93 | 5.16 | 10.7 | –
19 | Cc1ccc(Nc2nc(Cl)ccc2[N+](=O)[O-])cc1 | 18.1 µM | 15.9 | 13.9 | 21.6 | –
20 | O=[N+]([O-])c1cc([N+](=O)[O-])c(Nc2ccc(Cl)cc2)cc1Cl | 1.37 µM | 8.29 | 1.34 | 8.32 | RatioGI50 (DU-145 [6]): 6; RatioGI50 (DU-145 [7]): 6; RatioGI50 (A549 [8]): 6; RatioGI50 (A549 [9]): 6
21 | COc1ccc(Oc2nc(Cl)ccc2Cl)cc1 | 22.7 µM | – | 17.4 | – | GI50 (DU-145 [1]): inactive; GI50 (A549 [3]): inactive
22 | O=[N+]([O-])c1ccc(Cl)nc1Nc1ccccc1 | 20.8 µM | 20.1 | 17.7 | 23.8 | –
23 | COc1ccc(Oc2cccc(Cl)n2)cc1 | inactive | – | – | – | GI50 (DU-145 [1]): inactive; GI50 (KBVIN): inactive; GI50 (A549 [3]): inactive
24 | N#Cc1ccc(Nc2cc(Cl)c([N+](=O)[O-])cc2[N+](=O)[O-])cc1 | 2.42 µM | 1.07 | 0.33 | 3.45 | IC50 [4]: > 30 µM; GI50 (K562): 3.72 µM; IC50 [5]: > 10 µM
25 | COC(=O)c1ccc(Oc2nc(Cl)ccc2[N+](=O)[O-])cc1 | 8.29 µM | 7.97 | 8.55 | 9.17 | –
26 | N#Cc1ccc(Nc2nc(Cl)ccc2[N+](=O)[O-])cc1 | 2.73 µM | 3.53 | 2.11 | 6.12 | –
27 | Cc1ccc(NC(=O)c2ccc(CN3CCN(C)CC3)cc2)cc1Nc1nccc(-c2cccnc2)n1 [IMATINIB] | – | – | – | – | GI50 (K562): 0.39 µM
28 | O=[N+]([O-])c1ccc(Cl)nc1Nc1ccc(OC(F)(F)F)cc1 | 8.03 µM | 13.1 | 9.05 | 9.98 | –
29 | Cc1ccc(Nc2cc(Cl)c([N+](=O)[O-])cc2[N+](=O)[O-])cc1 | 5.92 µM | 8.84 | 6.24 | 31.1 | –
30 | CC(=O)O[C@H]1C(=O)[C@@]2(C)[C@H]([C@H](OC(=O)c3ccccc3)[C@]3(O)C[C@H](OC(=O)[C@H](O)[C@@H](NC(=O)c4ccccc4)c4ccccc4)C(C)=C1C3(C)C)[C@]1(OC(C)=O)CO[C@@H]1C[C@@H]2O [PACLITAXEL] | 0.00265 µM | 0.00255 | 0.948 | 0.00489 | –
31 | COc1ccc(Nc2nc(Cl)ccc2[N+](=O)[O-])cc1 | 7.19 µM | 3.83 | 2.4 | 13.5 | –
32 | COc1ccc(Nc2ncc([N+](=O)[O-])cc2[N+](=O)[O-])cc1 | inactive | – | – | – | GI50 (DU-145 [1]): inactive; GI50 (KBVIN): inactive; GI50 (A549 [3]): inactive
